In ChEMBL document CHEMBL1127852, “Synthesis and antibacterial activity of thiazolopyrazine-incorporated tetracyclic quinolone antibacterial agents. 2” (1994):
Values after ≈ are worked out from the molar mass of the structure shown.

Key:
Format in all cases: functional
[1] = test system: Pseudomonas aeruginosa; experiment: Compound was tested for its minimal inhibitory constant against Gram-negative microorganism Pseudomonas aeruginosa E-2 (Pa(E))
How it was run: (§1)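 Serial 2-fold agar dilution on Sensitivity Test agar, inoculum approximately 10^6 CFU/mL, incubated 37 °C for 18 h. MIC taken as lowest concentration preventing visible growth. Values are means of duplicate or triplicate experiments.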

[2] = test system: Mus musculus; experiment: Compound was tested for Therapeutic effects on systemic infections on mice by peroral administration; details: po
How it was run: (§2)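 Mouse protection against S. aureus IID 803: groups of five male ddY mice (25–28 g) infected i.p. with 0.5 mL bacterial dilution at 100 or 200 times the 50% lethal dose; compound suspended in 1% aqueous gum arabic, given orally 1 h postinfection. Survival scored after 1 week; ED50 with 95% confidence limits by Weil method.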

[3] = test system: Escherichia coli; experiment: Compound was tested for its minimal inhibitory constant against Gram-negative microorganism Escherichia coli NIHJ JC-2 (Ec(N)); how it was run: as §1
[4] = test system: Enterococcus faecalis; experiment: Compound was tested for its minimal inhibitory constant against Gram-positive microorganism Enterococcus faecalis IID682 (Ef); how it was run: as §1
[5] = test system: Micrococcus luteus; experiment: Compound was tested for its minimal inhibitory constant against Gram-positive microorganism Micrococcus luteus ATCC 9341 (MI); how it was run: as §1
[6] = test system: Pseudomonas aeruginosa; experiment: Compound was tested for its minimal inhibitory constant against Gram-negative microorganism Pseudomonas aeruginosa IFO 3445 (Pa(I)); how it was run: as §1
[7] = test system: Escherichia coli; experiment: Compound was tested for its minimal inhibitory constant against Gram-negative microorganism Escherichia coli KC-14 (Ec(K)); how it was run: as §1
[8] = test system: Staphylococcus aureus; experiment: Compound was tested for its minimal inhibitory constant against Gram-positive microorganism Staphylococcus aureus FDA 209P JC-1 (Sa(F)); how it was run: as §1
[9] = test system: Staphylococcus aureus; experiment: Compound was tested for its minimal inhibitory constant against Gram-positive microorganism Staphylococcus aureus IID 803 (Sa(I)); how it was run: as §1
[10] = test system: Staphylococcus epidermidis; experiment: Compound was tested for its minimal inhibitory constant against Gram-positive microorganism Staphylococcus epidermidis IAM 1296 (Se); how it was run: as §1
[11] = test system: Klebsiella pneumoniae; experiment: Compound was tested for its minimal inhibitory constant against Gram-negative microorganism Klebsiella pneumoniae B54 (Kp); how it was run: as §1
[12] = test system: Mus musculus; experiment: Compound was tested for oral efficacy on systemic infections on mice by peroral administration; how it was run: as §2
[13] = test system: Staphylococcus aureus; experiment: Tested for in vitro for antibacterial activity against 16 clinical isolated of methicillin-resistant Staphylococcus aureus, range of Minimal inhibitory activity value for isolates
How it was run: (§3)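 Serial 2-fold agar dilution in Sensitivity Test agar, following the standard method. Clinical MRSA isolates collected in Japan in 1988 and 1989. Inoculum about 10^6 CFU/mL. Plates incubated at 37 °C for 18 h. MIC taken as the lowest concentration that prevented visible growth.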

[14] = test system: Staphylococcus aureus; experiment: Tested for in vitro for antibacterial activity against 16 clinical isolated of methicillin-resistant Staphylococcus aureus; how it was run: as §3

Row | SMILES | MIC [1] | ED50 [2] | MIC [3] | MIC [4] | MIC [5] | MIC [6] | MIC [7] | MIC [8] | MIC [9] | MIC [10] | MIC [11] | ED50 [12] | MIC [13] | MIC50 [14] | MIC90 [14] | MIC [14]
1 | COC[C@H]1CN(c2c(F)cc3c(=O)c(C(=O)O)c4scc5n4c3c2N(C)C5)CCO1 | 3.13 µg/mL (≈ 7.22 µM) | 1.25 mg/kg | 0.39 µg/mL (≈ 0.9 µM) | 0.2 µg/mL (≈ 0.461 µM) | 0.2 µg/mL (≈ 0.461 µM) | 3.13 µg/mL (≈ 7.22 µM) | 0.39 µg/mL (≈ 0.9 µM) | 0.025 µg/mL (≈ 0.0577 µM) | 0.006 µg/mL (≈ 0.0138 µM) | 0.025 µg/mL (≈ 0.0577 µM) | 0.39 µg/mL (≈ 0.9 µM) |  |  |  |  | 
2 | COC[C@@H]1CN(c2c(F)cc3c(=O)c(C(=O)O)c4scc5n4c3c2N(C)C5)CCO1 | 3.13 µg/mL (≈ 7.22 µM) | 0.82 mg/kg | 0.2 µg/mL (≈ 0.461 µM) | 0.2 µg/mL (≈ 0.461 µM) | 0.2 µg/mL (≈ 0.461 µM) | 3.13 µg/mL (≈ 7.22 µM) | 0.39 µg/mL (≈ 0.9 µM) | 0.025 µg/mL (≈ 0.0577 µM) | 0.0125 µg/mL (≈ 0.0288 µM) | 0.05 µg/mL (≈ 0.115 µM) | 0.78 µg/mL (≈ 1.8 µM) |  |  |  |  | 
3 | CN1Cc2csc3c(C(=O)O)c(=O)c4cc(F)c(N5CCOC(CO)C5)c1c4n23 (configuration not stated) | 1.56 µg/mL (≈ 3.72 µM) |  | 0.1 µg/mL (≈ 0.238 µM) | 0.1 µg/mL (≈ 0.238 µM) | 0.2 µg/mL (≈ 0.477 µM) | 1.56 µg/mL (≈ 3.72 µM) | 0.1 µg/mL (≈ 0.238 µM) | 0.0125 µg/mL (≈ 0.0298 µM) | 0.006 µg/mL (≈ 0.0143 µM) | 0.05 µg/mL (≈ 0.119 µM) | 0.39 µg/mL (≈ 0.93 µM) | 5.1 mg/kg | ≤ 0.006 µg/mL | 0.39 µg/mL (≈ 0.93 µM) | 0.78 µg/mL (≈ 1.86 µM) | 
4 | CC1CN(c2c(F)cc3c(=O)c(C(=O)O)c4scc5n4c3c2N(C)C5)CCO1 (configuration not stated) | 0.78 µg/mL (≈ 1.93 µM) |  | 0.1 µg/mL (≈ 0.248 µM) | 0.05 µg/mL (≈ 0.124 µM) | 0.1 µg/mL (≈ 0.248 µM) | 0.78 µg/mL (≈ 1.93 µM) | 0.1 µg/mL (≈ 0.248 µM) | 0.0125 µg/mL (≈ 0.031 µM) | 0.006 µg/mL (≈ 0.0149 µM) | 0.0125 µg/mL (≈ 0.031 µM) | 0.39 µg/mL (≈ 0.967 µM) | 3.5 mg/kg | ≤ 0.006 µg/mL | 0.1 µg/mL (≈ 0.248 µM) | 0.2 µg/mL (≈ 0.496 µM) | 
5 | CNCC1CN(c2c(F)cc3c(=O)c(C(=O)O)c4scc5n4c3c2N(C)C5)CCO1 (configuration not stated) | 3.13 µg/mL (≈ 7.24 µM) |  | 0.2 µg/mL (≈ 0.462 µM) | 0.2 µg/mL (≈ 0.462 µM) | 0.78 µg/mL (≈ 1.8 µM) | 3.13 µg/mL (≈ 7.24 µM) | 0.2 µg/mL (≈ 0.462 µM) | 0.025 µg/mL (≈ 0.0578 µM) | 0.05 µg/mL (≈ 0.116 µM) | 0.1 µg/mL (≈ 0.231 µM) | 1.56 µg/mL (≈ 3.61 µM) |  |  |  |  | 
6 | CN(C)CC1CN(c2c(F)cc3c(=O)c(C(=O)O)c4scc5n4c3c2N(C)C5)CCO1 (configuration not stated) | 6.25 µg/mL (≈ 14 µM) |  | 0.39 µg/mL (≈ 0.873 µM) | 0.1 µg/mL (≈ 0.224 µM) | 0.2 µg/mL (≈ 0.448 µM) | 6.25 µg/mL (≈ 14 µM) | 0.2 µg/mL (≈ 0.448 µM) | 0.025 µg/mL (≈ 0.056 µM) | 0.025 µg/mL (≈ 0.056 µM) | 0.05 µg/mL (≈ 0.112 µM) | 0.39 µg/mL (≈ 0.873 µM) | 4.8 mg/kg |  |  |  | 
7 | CN1Cc2csc3c(C(=O)O)c(=O)c4cc(F)c(N5CCOC(CCl)C5)c1c4n23 (configuration not stated) | 1.56 µg/mL (≈ 3.56 µM) |  | 0.2 µg/mL (≈ 0.457 µM) | 0.05 µg/mL (≈ 0.114 µM) | 0.05 µg/mL (≈ 0.114 µM) | 1.56 µg/mL (≈ 3.56 µM) | 0.2 µg/mL (≈ 0.457 µM) | 0.0125 µg/mL (≈ 0.0285 µM) | 0.006 µg/mL (≈ 0.0137 µM) | 0.0125 µg/mL (≈ 0.0285 µM) | 0.39 µg/mL (≈ 0.891 µM) |  | < 0.006 µg/mL | 0.1 µg/mL (≈ 0.228 µM) | 0.2 µg/mL (≈ 0.457 µM) | 
8 | CCC1CN(c2c(F)cc3c(=O)c(C(=O)O)c4scc5n4c3c2N(C)C5)CCO1 (configuration not stated) | 1.56 µg/mL (≈ 3.74 µM) |  | 0.39 µg/mL (≈ 0.934 µM) | 0.1 µg/mL (≈ 0.24 µM) | 0.2 µg/mL (≈ 0.479 µM) | 3.13 µg/mL (≈ 7.5 µM) | 0.39 µg/mL (≈ 0.934 µM) | 0.025 µg/mL (≈ 0.0599 µM) | 0.025 µg/mL (≈ 0.0599 µM) | 0.05 µg/mL (≈ 0.12 µM) | 0.39 µg/mL (≈ 0.934 µM) | > 12 mg/kg |  |  |  | 
9 | CC1CN(c2c(F)cc3c(=O)c(C(=O)O)c4scc5n4c3c2N(C)C5)CC(C)O1 (configuration not stated) | 3.13 µg/mL (≈ 7.5 µM) |  | 0.39 µg/mL (≈ 0.934 µM) | 0.2 µg/mL (≈ 0.479 µM) | 0.2 µg/mL (≈ 0.479 µM) | 3.13 µg/mL (≈ 7.5 µM) | 0.39 µg/mL (≈ 0.934 µM) | 0.0125 µg/mL (≈ 0.0299 µM) | 0.0125 µg/mL (≈ 0.0299 µM) | 0.1 µg/mL (≈ 0.24 µM) | 0.78 µg/mL (≈ 1.87 µM) | > 12 mg/kg |  |  |  | 
10 | COCC1CN(c2c(F)cc3c(=O)c(C(=O)O)c4scc5n4c3c2N(C)C5)CCO1 (configuration not stated) | 3.13 µg/mL (≈ 7.22 µM) | 1.09 mg/kg | 0.2 µg/mL (≈ 0.461 µM) | 0.2 µg/mL (≈ 0.461 µM) | 0.2 µg/mL (≈ 0.461 µM) | 3.13 µg/mL (≈ 7.22 µM) | 0.39 µg/mL (≈ 0.9 µM) | 0.025 µg/mL (≈ 0.0577 µM) | 0.0125 µg/mL (≈ 0.0288 µM) | 0.05 µg/mL (≈ 0.115 µM) | 0.78 µg/mL (≈ 1.8 µM) | 1.7 mg/kg | ≤ 0.006 µg/mL | 0.39 µg/mL (≈ 0.9 µM) | 0.78 µg/mL (≈ 1.8 µM) | 
11 | CN1Cc2csc3c(C(=O)O)c(=O)c4cc(F)c(N5CCOC(CF)C5)c1c4n23 (configuration not stated) | 0.78 µg/mL (≈ 1.85 µM) |  | 0.1 µg/mL (≈ 0.237 µM) | 0.05 µg/mL (≈ 0.119 µM) | 0.1 µg/mL (≈ 0.237 µM) | 0.78 µg/mL (≈ 1.85 µM) | 0.1 µg/mL (≈ 0.237 µM) | 0.0125 µg/mL (≈ 0.0297 µM) | 0.006 µg/mL (≈ 0.0142 µM) | 0.025 µg/mL (≈ 0.0593 µM) | 0.2 µg/mL (≈ 0.475 µM) | 1.9 mg/kg |  | 0.2 µg/mL (≈ 0.475 µM) | 0.2 µg/mL (≈ 0.475 µM) | ≤ 0.006 µg/mL
12 | CN1Cc2csc3c(C(=O)O)c(=O)c4cc(F)c(N5CCOCC5)c1c4n23 | 0.39 µg/mL (≈ 1 µM) |  | 0.1 µg/mL (≈ 0.257 µM) | 0.05 µg/mL (≈ 0.128 µM) | 0.1 µg/mL (≈ 0.257 µM) | 0.39 µg/mL (≈ 1 µM) | 0.1 µg/mL (≈ 0.257 µM) | 0.006 µg/mL (≈ 0.0154 µM) | 0.006 µg/mL (≈ 0.0154 µM) | 0.025 µg/mL (≈ 0.0642 µM) | 0.05 µg/mL (≈ 0.128 µM) | > 12 mg/kg |  | 0.2 µg/mL (≈ 0.514 µM) | 0.2 µg/mL (≈ 0.514 µM) | < 0.006 µg/mL
13 | CC1COc2c(N3CCN(C)CC3)c(F)cc3c(=O)c(C(=O)O)cn1c23 (configuration not stated) [OFLOXACIN] | 1.56 µg/mL (≈ 4.32 µM) | 14.6 mg/kg |  | 1.56 µg/mL (≈ 4.32 µM) |  |  | 0.1 µg/mL (≈ 0.277 µM) |  |  |  | 0.1 µg/mL (≈ 0.277 µM) | 11.4 mg/kg |  | 6.25 µg/mL (≈ 17.3 µM) | 50 µg/mL (≈ 138 µM) | 
